Published values collected from several papers.
Each line is one published result; the experiments were not run side by side.
Target: Dual specificity tyrosine-phosphorylation-regulated kinase 1A (DYRK1A, Homo sapiens, UniProt Q13627)

SMILES | read-out | mode | method | concentration | endpoint | result
O=C1NC(c2ccccn2)Sc2ccccc21 (stereo not shown) | cell-free assay |  | competition with immobilised ligand | 1 µM | remaining binding | 100%
COc1cc(/C=C/C(=O)CC(=O)/C=C/c2ccc(O)c(OC)c2)ccc1O | enzyme activity | inhibitor |  | 1 µM | activity vs control | 20%
N#Cc1cccc(Nc2nc3cc(C(=O)O)ccc3c3cncnc23)c1 | enzyme activity | inhibitor | radiometric | 1 µM | remaining activity | 3%
CC1(C)NC(=O)c2[nH]c3c(Cl)c(Cl)ccc3c2C1C#N (stereo not shown) | thermal stability |  | DSF | 10 µM | ΔTm | 2.6 °C
CO[C@@H](C)c1c(Nc2ccc([C@@H](N(C)C(=O)C3CCS(=O)(=O)CC3)C(F)(F)F)cc2)cnc2cc(Cl)nn12 | cell-free assay |  | competition with immobilised ligand | 1 µM | remaining binding | 92%
O=C(O)c1ccc2c(c1)nc(Nc1cccc(F)c1)c1ncncc12 | enzyme activity | inhibitor | radiometric | 1 µM | remaining activity | 1%
Cn1c2c(c3ccc(Cl)c(Cl)c31)C(C#N)C1(CCN(C(=O)OC(C)(C)C)CC1)NC2=O (racemic) | thermal stability |  | DSF | 10 µM | ΔTm | -0.8 °C
Cc1ccc(NC(=O)c2ccc(C)c(C(F)(F)F)c2)cc1C#Cc1nn(C2CCC(O)CC2)c2ncnc(N)c12 (stereo not shown) | cell-free assay |  |  | 10 µM | remaining signal | 95%
N#CCCc1ccc2c(c1)-c1[nH]c3ccc([N+](=O)[O-])cc3c1CC(=O)N2 | cell-free assay |  |  | 0.5 µM | remaining signal | 85.9%
O=C(O)c1ccc2c(c1)nc(NCCc1cccc(Cl)c1)c1ccncc12 | enzyme activity | inhibitor | radiometric | 1 µM | remaining activity | 17%
CC/C(=N\NC(=O)NCc1cccc(O)c1)c1ccc(O)c(C)c1O | enzyme activity | inhibitor |  | 0.1 µM | inhibition | -4.7%
O=C(Nc1cccnn1)N1CC(C/C=C/c2cncc(Oc3ccc(C(F)(F)F)cn3)n2)C1 | cell-free assay |  | competition with immobilised ligand | 1 µM | remaining binding | 75%
O=C(O)c1ccc2c(c1)nc(NCc1ccccc1)c1ncncc12 | enzyme activity | inhibitor | radiometric | 1 µM | remaining activity | 61%
Cc1ccc(C(=O)Nc2ccc(CN3CCN(C)CC3)c(C(F)(F)F)c2)cc1C#Cc1cnc2cccnn12 | cell-free assay |  |  | 23.5 nM | remaining signal | 81%
CCN(CC)CCNC(=O)c1c(C)[nH]c(/C=C2\C(=O)Nc3ccc(F)cc32)c1C | cell-free assay |  |  | 0.5 µM | remaining signal | 56.9%
Cc1c[nH]c2nccc(Oc3c(F)cc(Nc4cc(Cl)nc(N)n4)cc3F)c12 | cell-free assay |  | competition with immobilised ligand | 0.1 µM | remaining binding | 88%

SMILES | read-out | mode | method | concentration | endpoint | result
CN1CCC2(CC1)NC(=O)c1c(c3ccc(Cl)c(Cl)c3n1C)C2C#N (racemic) | thermal stability |  | DSF | 10 µM | ΔTm | 1 °C
CN(C)C1CCN(CC#Cc2nn(C3CCCC3)c3nc(NCc4ccccc4)ncc23)C1 (stereo not shown) | enzyme activity | inhibitor | FRET | 1 µM | inhibition | 4%
O=C(O)c1ccc2c(c1)nc(Nc1ccc3ccccc3c1)c1ncncc12 | enzyme activity | inhibitor | radiometric | 1 µM | remaining activity | -1%
Cn1c2c(Cl)c(Cl)ccc2c2cn[nH]c(=O)c21 | thermal stability |  | DSF | 10 µM | ΔTm | 1.3 °C
Cn1cncc1C1=CN(c2ncnc3[nH]cnc23)CCS1 | enzyme activity | inhibitor | radiometric | 2 µM | inhibition | 95.4%
CC1=C(C#N)[C@@H](c2ccc3[nH]nc(C)c3c2)C(C#N)=C(c2ccc(Cl)cc2)N1 | cell-free assay |  | competition with immobilised ligand | 1 µM | remaining binding | 100%
COc1cccc(CCNc2nc3cc(C(=O)O)ccc3c3cncnc23)c1 | enzyme activity | inhibitor | radiometric | 1 µM | remaining activity | 40%
CC(C)[C@H](CO)Nc1nc(Nc2cccc(Cl)c2)c2ncn(C(C)C)c2n1 | cell-free assay |  |  | 0.5 µM | remaining signal | 65.4%
CNCc1ccccc1-c1csc([C@H](C)Nc2nc(C)nc3cc(OC)c(OC)cc23)c1 | cell-free assay |  | competition with immobilised ligand | 1 µM | remaining binding | 80%
COc1cc2ncnc(Nc3ccc(Oc4ccccc4)cc3C)c2cc1OC | enzyme activity | inhibitor |  | 1 µM | inhibition | -1%
COCCOc1nc(-c2ccc(Cl)nc2)nc2c1CN(C(=O)c1ncn3ccccc13)CC2 | cell-free assay |  | competition with immobilised ligand | 0.1 µM | remaining binding | 78%
O=C(O)c1ccc2c(c1)nc(NCc1ccccc1)c1ccncc12 | enzyme activity | inhibitor | radiometric | 1 µM | remaining activity | 49%
CC(=O)N1CCC(c2ccc(C(=O)NC(=N)N)cc2C(F)(F)F)CC1 | cell-free assay |  | competition with immobilised ligand | 1 µM | remaining binding | 74%
CCN1/C(=C/C(C)=O)Sc2ccc(OC)cc21 | cell-free assay |  |  | 0.5 µM | remaining signal | 28.9%
O=C(O)c1ccc2c(c1)nc(NCCc1cccc(F)c1)c1ccncc12 | enzyme activity | inhibitor | radiometric | 1 µM | remaining activity | 8%
